Assays:
[1] = ST_JUDE: Cytotoxicity using luciferase to measure ATP as an indicator of the viability of human epithelial hepatocellular carcinoma cells (HepG2); type: toxicity, cell-based
[2] = system: Leishmania major; test: ST_JUDE: Cytotoxicity using Alamar Blue to measure viability of Leishmania major; type: functional, organism-based
Procedure, shortened: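 L. major promastigotes; drug susceptibility read with Alamar Blue.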

[3] = system: Plasmodium falciparum; test: ST_JUDE: Cytotoxicity against Plasmodium falciparum 3D7; type: functional, organism-based
Procedure, shortened: (§1)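 Asexual P. falciparum grown in human erythrocytes, exposed to compounds for 72 h, and growth read as the DNA quantity in treated versus control cultures. Dose-response run at 12 concentrations from 10 μM to 5 nM.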

[4] = system: Plasmodium falciparum; test: ST_JUDE: Cytotoxicity against Plasmodium falciparum Dd2; type: functional, organism-based
[5] = ST_JUDE: Cytotoxicity using luciferase to measure ATP as an indicator of the viability of human Burkitt''s lymphoma lymphoblast cells (Raji); type: toxicity, cell-based
[6] = system: Plasmodium falciparum; test: ST_JUDE: Cytotoxicity against Plasmodium falciparum W2; type: functional, organism-based
[7] = system: Plasmodium falciparum; test: ST_JUDE: Cytotoxicity against Plasmodium falciparum K1; type: functional, organism-based; procedure, shortened: as §1
[8] = ST_JUDE: Cytotoxicity using luciferase to measure ATP as an indicator of the viability of human foreskin fibroblast cells (BJ); type: toxicity, cell-based
[9] = ST_JUDE: Cytotoxicity using luciferase to measure ATP as an indicator of the viability of human epithelial embryonic kidney cells (HEK293); type: toxicity, cell-based
[10] = system: Plasmodium falciparum; test: ST_JUDE: Plasmodium falciparum 3D7 EC50 (uM) as measured by SYBR green dye; type: functional, organism-based
[11] = system: Plasmodium falciparum; test: ST_JUDE: Cytotoxicity against Plasmodium falciparum D10 transfected with yeast DHOD; type: functional, organism-based
[12] = system: Trypanosoma brucei; test: ST_JUDE: Cytotoxicity using luciferase to measure ATP as an indicator of the viability of Trypanosoma brucei; type: functional, organism-based
[13] = system: Plasmodium falciparum; test: ST_JUDE: Cytotoxicity against Plasmodium falciparum SB-A6; type: functional, organism-based
[14] = system: Toxoplasma gondii; test: ST_JUDE: Growth inhibition of to Toxoplasma gondii, in human U-2OS cells, as measured by luciferase.; type: functional, organism-based; conditions: RH, U2OS
Procedure, shortened: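 T. gondii parasites engineered to express luciferase; drug sensitivity read by luminescence.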

[15] = system: Plasmodium falciparum; test: ST_JUDE: Cytotoxicity against Plasmodium falciparum V1/S; type: functional, organism-based
[16] = system: Plasmodium falciparum; test: ST_JUDE: Plasmodium falciparum K1 EC50 (uM) as measured by SYBR green dye; type: functional, organism-based

| EC50 [10] [nM] | EC50 [16] [nM] | SMILES | EC50 [1] [nM] | EC50 [2] [nM] | EC50 [3] [nM] | EC50 [4] [nM] | EC50 [5] [nM] | EC50 [6] [nM] | EC50 [7] [nM] | EC50 [8] [nM] | EC50 [9] [nM] | EC50 [11] [nM] | EC50 [12] [nM] | EC50 [13] [nM] | EC50 [14] [nM] | EC50 [15] [nM] |
| --- | --- | --- | --- | --- | --- | --- | --- | --- | --- | --- | --- | --- | --- | --- | --- | --- |
| 593 | 1160 | CCOC(=O)c1cccc(NC(=O)CC2C(=O)N(c3ccc(F)cc3)C(=O)N2CCC(C)C)c1 (stereo not drawn) | > 43400 | > 18600 | 945 | 635 | > 43400 | > 11100 | > 11100 | > 43400 | > 43400 | 950 | 11800 | 1060 | > 23800 | 1070 |
| 1070 | 1280 | CCOc1cc(C2CC(=O)NC3=C2C(=O)CC(c2cc(OC)ccc2OC)C3)ccc1O (stereo not drawn) | > 40900 | > 17500 | 1050 | 1380 | > 40900 | 1980 | 1090 | > 40900 | > 40900 | 1140 | > 39200 | 1130 | > 22400 | 1660 |
| 253 | 94.6 | COCCO/C(O)=C1\C(C)=NC2=C(C(=O)CC(c3ccc(OC)c(OC)c3)C2)C1c1ccc(F)cc1 (stereo not drawn) | > 42400 | > 18200 | 740 | 526 | > 42400 | 470 | 518 | > 42400 | > 42400 | 2990 | 17400 | 2670 | > 23200 | 1620 |
| 444 | 1340 | CCOc1ccc2nc(C)cc(Nc3ccc(Cl)cc3)c2c1 | 7260 | 379 | 1070 | 577 | 19800 | 754 | 4080 | 8780 | 21200 | 536 | 8100 | 296 | > 21700 | 2770 |

The remaining lines, values behind:

| SMILES | EC50 [10] [nM] | EC50 [16] [nM] | EC50 [1] [nM] | EC50 [2] [nM] | EC50 [3] [nM] | EC50 [4] [nM] | EC50 [5] [nM] | EC50 [6] [nM] | EC50 [7] [nM] | EC50 [8] [nM] | EC50 [9] [nM] | EC50 [11] [nM] | EC50 [12] [nM] | EC50 [13] [nM] | EC50 [14] [nM] | EC50 [15] [nM] |
| --- | --- | --- | --- | --- | --- | --- | --- | --- | --- | --- | --- | --- | --- | --- | --- | --- |
| COc1ccccc1Cn1ccnc1SCC(=O)Nc1cc(C(F)(F)F)ccc1Cl | 119 | 170 | > 39100 | > 16700 | 190 | 246 | > 39100 | 2670 | 252 | > 39100 | > 39100 | > 10000 | 12100 | > 10000 | > 21400 | 288 |
| CSc1ccc2ccccc2[n+]1C | 1590 | 893 | > 37100 | > 15900 | 590 | 1530 | > 37100 | 3210 | 588 | > 37100 | > 37100 | 1110 | > 35600 | 1200 | > 20300 | 1830 |
| C#CC[n+]1ccn2c(C)ccc2c1CC | > 15000 | 1380 | > 49800 | > 21300 | 1680 | 1540 | 40700 | 3440 | 1420 | > 49800 | > 49800 | > 12800 | > 47700 | 2530 | > 27300 | > 12800 |
| Cc1ccc(C2(c3ccc(C)cc3)CC2C(=O)Nc2ccc([N+](=O)[O-])cc2O)cc1 (stereo not drawn) | 658 | 582 | 10700 | > 16500 | 1010 | 2090 | 10600 | 1830 | 741 | 11000 | 11400 | 1600 | 4780 | 1830 | > 21100 | 1260 |

From ChEMBL document CHEMBL1154198, “Chemical genetics of Plasmodium falciparum” (Nature, 2010)
